Results reported in ChEMBL document CHEMBL1158955, “Biologically active metabolites from Xenorhabdus spp., Part 1. Dithiolopyrrolone derivatives with antibiotic activity” (1991).
Converted amounts (≈) assume the structure as drawn.

What was measured:
Bacillus cereus = test: Antimicrobial activity against Bacillus cereus BTA 432 after 18 hrs by broth dilution method; format: functional; details: BTA 432, 18 h
Procedure, shortened: (§1)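 Broth dilution in TS broth in 24-well dishes. Compound dissolved in DMSO and diluted from a starting concentration of 2.5%. Inocula were grown from fresh TS agar plates in TS broth at 37° to A525 0.5, then diluted 10^-4. Incubation was 37° for 18 h. Turbidity was read by eye and confirmed by plating onto TS agar. MIC is the last dilution giving ≤20 colonies.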

Helicoverpa punctigera [1] = test: Insecticidal activity in Heliothis punctigera assessed as mortality at 150 ug.cm'-2 by larval feeding assay; format: functional
Procedure, shortened: (§2)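 Artificial diet set in 24-well plates to 1 cm depth; 30 μl of test material in DMSO spread over the surface, with DMSO-only controls. After drying, one first-instar Heliothis punctigera larva placed per well, 16 wells per dose, and each well closed with a polypropylene ball. Held 7 days at 28°, then scored for mortality and survivors weighed; LC50 derived by probit analysis.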

Micrococcus luteus = test: Antimicrobial activity against Micrococcus luteus BTA 433 after 18 hrs by broth dilution method; format: functional; details: BTA 433, 18 h; procedure, shortened: as §1
Shigella sonnei = test: Antimicrobial activity against Shigella sonnei BTA 431 after 18 hrs by broth dilution method; format: functional; details: BTA 431, 18 h; procedure, shortened: as §1
Candida albicans = test: Antimicrobial activity against Candida albicans ATCC 10231 after 18 hrs by broth dilution method; format: functional; details: ATCC 10231, 18 h; procedure, shortened: as §1
Salmonella typhimurium = test: Antimicrobial activity against Salmonella Typhimurium BTA 438 after 18 hrs by broth dilution method; format: functional, Salmonella enterica subsp. enterica serovar Typhimurium; details: Salmonella enterica, BTA 438, 18 h; procedure, shortened: as §1
Helicoverpa punctigera [2] = test: Insecticidal activity in Heliothis punctigera assessed as weight reduction at 37.5 ug.cm'-2 relative to control; format: functional; set-up: scale not given: the % may be the effect or the level left
Procedure, shortened: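 Diet-surface feeding test. Molten artificial diet was poured 1 cm deep in 24-well plates, and test material in DMSO (30 μl) was spread on the surface; controls got DMSO only. Once dry, one first-instar H. punctigera larva was placed per well (16 wells per dose) and the well was capped. After 7 days at 28°, mortality was scored and surviving larvae were weighed.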

Staphylococcus aureus = test: Antimicrobial activity against Staphylococcus aureus ATCC 6538P after 18 hrs by broth dilution method; format: functional; procedure, shortened: as §1
Escherichia coli = test: Antimicrobial activity against Escherichia coli K88 BTA 430 after 18 hrs by broth dilution method; format: functional; details: K88 BTA 430, 18 h; procedure, shortened: as §1
Streptococcus pyogenes = test: Antimicrobial activity against Streptococcus pyogenes IMR-RNSH after 18 hrs by broth dilution method; format: functional; procedure, shortened: as §1
Helicoverpa punctigera [3] = test: Insecticidal activity in Heliothis punctigera assessed as mortality by larval feeding assay; format: functional; procedure, shortened: as §2
Proteus mirabilis = test: Antimicrobial activity against Proteus mirabilis BTA 585 after 18 hrs by broth dilution method; format: functional; details: BTA 585, 18 h; procedure, shortened: as §1
Helicoverpa punctigera [4] = test: Insecticidal activity in Heliothis punctigera assessed as mortality at 37.5 ug.cm'-2 by larval feeding assay; format: functional; procedure, shortened: as §2
Pseudomonas aeruginosa = test: Antimicrobial activity against Pseudomonas aeruginosa BTA 429 after 18 hrs by broth dilution method; format: functional; details: BTA 429, 18 h; procedure, shortened: as §1

In the case of CC(C)CCCC(=O)Nc1c2sscc-2[nH]c1=O [XENORHABDIN 2], the MIC (Bacillus cereus) is reported as 3.13 µg/mL (≈ 11 µM), the Activity (Helicoverpa punctigera [1]) is reported as 100% and the MIC (Micrococcus luteus) is reported as 0.156 µg/mL (≈ 0.549 µM). The MIC (Shigella sonnei) was over 100 µg/mL, the MIC (Candida albicans) was over 100 µg/mL and the MIC (Salmonella typhimurium) was over 100 µg/mL. The Activity (Helicoverpa punctigera [2]) was 64.7%, the MIC (Staphylococcus aureus) was 20 µg/mL (≈ 70.3 µM) and the MIC (Escherichia coli) was over 100 µg/mL. It also gave an MIC (Streptococcus pyogenes) of 1.25 µg/mL (≈ 4.4 µM), an LC50 (Helicoverpa punctigera [3]) of 59.5 ug.cm'-2 and an MIC (Proteus mirabilis) of over 100 µg/mL. It also gave an Activity (Helicoverpa punctigera [4]) of 18.8% and an MIC (Pseudomonas aeruginosa) of over 100 µg/mL.
